Experiment [1] has as its target T1, Adrenergic receptor alpha-1 (Rattus norvegicus, UniProt P15823+P23944+P43140).
T1 sequence (P15823 whole entry): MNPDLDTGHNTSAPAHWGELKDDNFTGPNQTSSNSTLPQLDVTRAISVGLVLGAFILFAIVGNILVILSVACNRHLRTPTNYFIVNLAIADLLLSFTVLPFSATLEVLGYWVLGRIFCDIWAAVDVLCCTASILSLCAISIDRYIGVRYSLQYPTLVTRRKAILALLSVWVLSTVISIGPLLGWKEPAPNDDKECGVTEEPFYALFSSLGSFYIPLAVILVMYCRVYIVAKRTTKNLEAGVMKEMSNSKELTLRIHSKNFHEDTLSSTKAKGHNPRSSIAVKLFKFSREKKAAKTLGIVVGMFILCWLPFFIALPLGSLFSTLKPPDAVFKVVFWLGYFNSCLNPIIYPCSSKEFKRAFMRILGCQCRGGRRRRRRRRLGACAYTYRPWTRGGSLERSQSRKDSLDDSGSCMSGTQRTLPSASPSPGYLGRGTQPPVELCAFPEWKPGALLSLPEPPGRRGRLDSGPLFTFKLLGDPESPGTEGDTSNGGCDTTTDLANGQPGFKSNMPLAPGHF
T1 sequence (P23944 whole entry): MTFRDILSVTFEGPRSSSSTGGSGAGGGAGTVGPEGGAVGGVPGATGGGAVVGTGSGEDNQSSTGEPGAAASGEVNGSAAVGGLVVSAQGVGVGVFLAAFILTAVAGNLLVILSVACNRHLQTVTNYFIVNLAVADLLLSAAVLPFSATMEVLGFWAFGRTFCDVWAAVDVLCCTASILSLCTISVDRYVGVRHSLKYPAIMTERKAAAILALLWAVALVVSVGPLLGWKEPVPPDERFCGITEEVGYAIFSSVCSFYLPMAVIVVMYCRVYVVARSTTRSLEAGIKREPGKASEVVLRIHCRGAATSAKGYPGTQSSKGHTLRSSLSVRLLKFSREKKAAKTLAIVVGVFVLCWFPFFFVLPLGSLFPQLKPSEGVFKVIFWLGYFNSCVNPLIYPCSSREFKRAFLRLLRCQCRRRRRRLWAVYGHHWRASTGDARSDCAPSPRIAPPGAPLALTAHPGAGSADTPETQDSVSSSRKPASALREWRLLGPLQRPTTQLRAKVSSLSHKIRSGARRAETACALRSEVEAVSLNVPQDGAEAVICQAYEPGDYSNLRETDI
T1 sequence (P43140 whole entry): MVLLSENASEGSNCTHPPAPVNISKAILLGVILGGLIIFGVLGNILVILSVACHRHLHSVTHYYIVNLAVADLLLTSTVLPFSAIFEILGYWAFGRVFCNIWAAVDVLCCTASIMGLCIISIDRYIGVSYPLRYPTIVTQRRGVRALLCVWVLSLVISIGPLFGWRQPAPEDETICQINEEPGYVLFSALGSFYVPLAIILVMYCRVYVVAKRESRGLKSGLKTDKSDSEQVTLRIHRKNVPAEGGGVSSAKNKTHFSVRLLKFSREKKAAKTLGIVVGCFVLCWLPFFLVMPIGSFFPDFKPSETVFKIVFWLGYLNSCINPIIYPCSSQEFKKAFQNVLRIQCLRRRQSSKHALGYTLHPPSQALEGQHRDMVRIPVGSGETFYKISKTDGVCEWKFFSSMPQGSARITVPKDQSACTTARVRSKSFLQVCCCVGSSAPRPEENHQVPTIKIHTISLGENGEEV
In words: Alpha-1 adrenergic receptor […] in rat anococcygeus assay. Format: functional. A digest of the protocol: (§1)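 Isolated tissue agonist test, potency compared directly with the standard in the same experiment. Standard dose-response curves were run before and after the test compound's curve. Rat anococcygeus (male Sprague-Dawley, 200-250 g; Krebs, 30 °C, 95% O2/5% CO2) was compared with phenylephrine. Field-stimulated mouse vas deferens (0.1 Hz, Mg-free Krebs, 30 °C) was compared with clonidine.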

The target of experiment [2] is T2, Alpha-2 adrenergic receptor (Mus musculus) (UniProt P30545+Q01338+Q01337). In words: Presynaptic alpha-2 adrenergic receptor from mouse vas deferens agonistic activity relative to clonidine = 1. Format: functional, tissue-based. A digest of the protocol: as §1
For experiment [3], the target named is T2, Alpha-2 adrenergic receptor (Mus musculus). In words: Ability to antagonize the inhibitory effect of clonidine on the mouse vas deferens is the presynaptic alpha-2 adrenergic receptor antagonist potency relative to idazoxan = 1. Format: functional, tissue-based. A digest of the protocol:
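Male adult mouse vasa deferentia (MFI >30 g), 0.5 g initial tension, Mg-free Krebs, 30 °C, 95% O2/5% CO2. Field stimulation at 0.1 Hz, 3-ms pulses, 100-140 V set to give ~100-mg twitch, recorded isometrically.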

Experiment [4] concerns the target T3, Adrenergic receptor alpha-1 (Rattus norvegicus) (UniProt P15823+P23944+P43140). The experiment can be described thus: Agonism at Alpha-1 adrenoceptor determined in rat anococcygeus preparation; Inactive. Format: functional. A digest of the protocol: as §1
The target of experiment [5] is T3, Adrenergic receptor alpha-1 (Rattus norvegicus). In words: In vitro inhibition of the contractile effect of phenylephrine on the isolated rat anococcygeus; potency relative to idazoxan. The format is functional.
Experiment [6] has as its target T4, Alpha-2 adrenergic receptor (Mus musculus, UniProt P30545+Q01338+Q01337).
T4 sequence (P30545 whole entry): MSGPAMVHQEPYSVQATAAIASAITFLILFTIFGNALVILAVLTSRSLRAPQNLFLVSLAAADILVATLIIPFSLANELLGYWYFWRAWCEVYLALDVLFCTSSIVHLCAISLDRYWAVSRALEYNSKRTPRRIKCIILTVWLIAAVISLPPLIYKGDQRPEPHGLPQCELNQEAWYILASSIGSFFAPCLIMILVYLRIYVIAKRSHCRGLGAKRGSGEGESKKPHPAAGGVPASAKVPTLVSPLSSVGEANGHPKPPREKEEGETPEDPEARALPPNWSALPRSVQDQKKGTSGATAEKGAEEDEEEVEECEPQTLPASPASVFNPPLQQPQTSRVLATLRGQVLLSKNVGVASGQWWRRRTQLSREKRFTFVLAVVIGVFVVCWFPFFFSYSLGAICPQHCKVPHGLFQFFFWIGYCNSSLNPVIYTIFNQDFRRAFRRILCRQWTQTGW
T4 sequence (Q01338 whole entry): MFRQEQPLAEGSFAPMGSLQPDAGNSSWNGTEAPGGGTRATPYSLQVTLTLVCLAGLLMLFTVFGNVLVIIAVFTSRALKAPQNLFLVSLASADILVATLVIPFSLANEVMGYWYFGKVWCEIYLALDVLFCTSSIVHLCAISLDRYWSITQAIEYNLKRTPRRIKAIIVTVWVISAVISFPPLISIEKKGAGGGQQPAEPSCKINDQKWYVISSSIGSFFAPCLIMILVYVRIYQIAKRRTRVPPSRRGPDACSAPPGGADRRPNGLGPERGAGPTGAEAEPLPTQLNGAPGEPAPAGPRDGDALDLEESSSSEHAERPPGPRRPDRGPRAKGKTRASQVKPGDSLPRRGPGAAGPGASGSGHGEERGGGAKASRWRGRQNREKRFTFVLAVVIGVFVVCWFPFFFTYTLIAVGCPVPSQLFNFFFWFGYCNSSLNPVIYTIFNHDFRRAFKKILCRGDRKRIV
T4 sequence (Q01337 whole entry): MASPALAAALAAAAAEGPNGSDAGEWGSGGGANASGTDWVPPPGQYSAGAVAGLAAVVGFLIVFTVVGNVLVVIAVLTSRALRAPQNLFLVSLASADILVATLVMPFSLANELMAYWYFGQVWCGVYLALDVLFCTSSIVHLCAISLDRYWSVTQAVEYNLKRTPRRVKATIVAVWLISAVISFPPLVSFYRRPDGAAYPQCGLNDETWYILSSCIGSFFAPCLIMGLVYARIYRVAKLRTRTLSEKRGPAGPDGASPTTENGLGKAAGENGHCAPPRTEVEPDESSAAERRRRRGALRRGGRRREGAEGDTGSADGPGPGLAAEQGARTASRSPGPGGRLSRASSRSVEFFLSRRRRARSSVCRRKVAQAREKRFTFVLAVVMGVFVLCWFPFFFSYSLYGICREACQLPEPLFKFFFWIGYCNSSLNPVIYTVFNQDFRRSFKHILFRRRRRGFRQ
The experiment can be described thus: Alpha-2 adrenergic receptor […] in mouse vas deferens relative to clonidine. Format: functional, tissue-based. A digest of the protocol:
as §1

Experiment [7] in a line: Ratio of agonist potencies against alpha2 and alpha-1 adrenoceptors. Format: functional.
Experiment [8] can be described thus: Selectivity between pre- and post-synaptic sites of action. Format: functional.
Experiment [9] addresses T4, Alpha-2 adrenergic receptor. The experiment can be described thus: Alpha-2 adrenergic receptor […] in mouse vas deferens assay compared to clonidine. The format is functional, tissue-based. A digest of the protocol: as §1
In experiment [10] the target is T2, Alpha-2 adrenergic receptor (Mus musculus). In words: Inhibition of alpha-2 adrenergic receptor. The format is functional.
The target is the same in experiment [11]. In words: Presynaptic alpha-2 adrenergic receptor agonist activity in isolated mouse vas deferens. Format: functional, tissue-based. A digest of the protocol: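 Vasa deferentia from adult male MFI mice (>30 g) were held at 0.5 g initial tension in Mg-free Krebs solution at 30 °C, gassed with 95% O2/5% CO2. Tissues were field-stimulated at 0.1 Hz with 3-ms pulses, with voltage (100-140 V) set for about 100-mg twitches, recorded isometrically. Potency was expressed relative to the standard, run before and after each analogue curve in the same tissue.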

The target of experiment [12] is T3, Adrenergic receptor alpha-1 (Rattus norvegicus). The experiment can be described thus: Post-synaptic alpha-1 adrenergic receptor (rat anococcygeus) agonistic activity relative to phenylephrine; Inactive. The format is functional. A digest of the protocol:
as §1

Experiment [13] shares this target. In words: In vitro inhibition of the contractile effect of phenylephrine on the isolated rat anococcygeus; potency relative to idazoxan; Inactive. The format is functional.
Experiment [14] has the same target. In words: Post-synaptic alpha-1 adrenergic receptor (rat anococcygeus) agonistic activity relative to phenylephrine. Format: functional. A digest of the protocol: as §1
For experiment [15], the target named is T2, Alpha-2 adrenergic receptor (Mus musculus). The experiment can be described thus: Presynaptic alpha-2 adrenergic receptor agonistic activity in mouse vas deferens relative to clonidine. Format: functional, tissue-based. A digest of the protocol:
as §1

Experiment [16] concerns the target T3, Adrenergic receptor alpha-1 (Rattus norvegicus). In words: Agonism in vitro at Alpha-1 adrenoceptor determined in rat anococcygeus preparation. Format: functional. A digest of the protocol: as §1

10 compounds from ChEMBL document CHEMBL1122643, “Alpha-adrenoreceptor reagents. 2. Effects of modification of the 1,4-benzodioxan ring system on alpha-adrenoreceptor activity” (J Med Chem, 1984) can be followed below.

Activity calls are given as the source filed them. The rule behind the calls is not given here.

In general, pA2 refers to the negative logarithm of the molar antagonist concentration that doubles the agonist concentration needed for the same response. With `Cl.Clc1ccc2c(c1)CC(C1=NCCN1)O2` (stereo not given), the pA2 is 7.05 in experiment [1] and 7.8 in experiment [6]. For the same compound, the Agonist potency result in experiment [2] and in experiment [4] was “inactive” in each case. Moreover, the Antagonist potency was determined as 0.53 in [3] and 0.35 in [5]. The Selectivity ratio in [7] came out at 5.6. The Ratio in experiment [8] was found to be 1.5.
With `CCCCCC1(C2=NCCN2)Cc2ccccc2O1.Cl` (stereo not given), the figures for the pA2 in experiment [1] and in experiment [6] were 6.47 and 7.97, respectively. For the same compound, the Agonist potency entry in experiment [2] and in experiment [4] was “inactive” each time. In addition, the Antagonist potency in experiment [3] came out at 0.44; in experiment [5], 1. For the same compound, the Selectivity ratio in experiment [7] stood at 32. Also, the Ratio in experiment [8] is 0.44.
`Cl.c1ccc2c(c1)OCC(C1=NCCN1)O2` (stereo not given) [IDAZOXAN HYDROCHLORIDE]: the pA2 in [9] was 7.98.
Turning to `Clc1cccc(Cl)c1NC1=NCCN1`, the IC40 in experiment [10] worked out at 3.68 nM. The same compound displayed a pD2 in experiment [11] of 8.8.
On to `COc1ccc2c(c1)CC(C1=NCCN1)O2` (stereo not given), for which the Agonist potency result in [2] and in [12] was “inactive” throughout. For the same compound, the Antagonist potency was determined as 0.12 in experiment [3] and 0.023 in [5]. In addition, the Ratio in experiment [8] was 5.2.
As for `CCC1(C2=NCCN2)Cc2ccccc2O1.Cl` (stereo not given) [EFAROXAN HYDROCHLORIDE], the pA2 in [1] turned out to be 5.91; in experiment [6] it was 8.32. For the same compound, the Agonist potency entry in [2] and in experiment [4] was “inactive” throughout. The Antagonist potency in [3] amounted to 1.8; in experiment [5], 0.3. Moreover, the Selectivity ratio in experiment [7] turned out to be 258. Besides, the Ratio in experiment [8] is 6.
For the compound `Cc1cc(Cl)cc2c1OC(C1=NCCN1)C2` (stereo not given), in [2], the Agonist potency result was “inactive”. This compound showed an Antagonist potency in experiment [3] of 0.5. The Antagonist potency entry in experiment [13] was “inactive”. For the same compound, the Agonist potency in experiment [14] amounted to 1.
For `CCCC1(C2=NCCN2)Cc2ccccc2O1.Cl` (stereo not given), the pA2 in [1] worked out at 6.39; in [6], 8.63. Moreover, the Agonist potency entry in experiment [2] and in experiment [4] was “inactive” in each case. Besides, the Antagonist potency turned out to be 1.9 in experiment [3] and 1 in [5]. Besides, in [7], the Selectivity ratio came to 175. In addition, the Ratio in experiment [8] amounted to 1.9.
For `CC1(C2=NCCN2)Cc2ccccc2O1` (stereo not given), in [15], the Agonist potency was 0.002. The values for the Antagonist potency in [3] and in experiment [5] were 0.25 and 0.35, respectively. Further, the Agonist potency entry in [12] is “inactive”. Further, in experiment [8], the Ratio was 0.71.
In the case of `Cl.c1ccc2c(c1)CC(C1=NCCN1)O2` (stereo not given), in experiment [2], the Agonist potency entry is “inactive”. In addition, the results for the Antagonist potency in experiment [3] and in [5] were 1.7 and 0.16, respectively. In [16], this compound yielded an Agonist potency of 0.01. Moreover, the pA2 in experiment [6] was 8.35. The Ratio in experiment [8] is 10.6.
